Screening results as filed in PubChem.
bCat nuc transl: modulators of beta-catenin nuclear translocation; HeLa beta-catenin nuclear translocation, immunofluorescence imaging; nuclear translocation activity, % at 5 µM; hit rate 0.3% among 190,000;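 active means nuclear translocation activity above 50% at 5 µM, with a well cell count of 50 or more; inconclusive means wells under 50 cells across six images, flagged as toxic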;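 further: per-cell ratio of nuclear to cytoplasmic median beta-catenin stain intensity; plate controls were DMSO negative control for no effect and GSK-3 inhibitor IX positive control for full effect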
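Technique: fluorescence imaging of beta-catenin antibody stain plus DAPI / Material: human HeLa cell line / Incubation: compound treatment 24 h, 37°C, 5% CO2 / Read-out basis: % activation of per-cell nuclear versus cytoplasmic median beta-catenin signal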
Tb hexokinase: T. brucei hexokinase 1 inhibition. AID 1430. recombinant TbHK1, G6PDH-coupled NADH A340. hit rate 0.11% among 220,000. inhibition, % at 10 µM;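 active means inhibition of 50% or more in the single-dose primary screen; inactive means inhibition below 50%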
MT stabilizer: stabilizes microtubules in HeLa cells; AID 2205; hit rate 0.83% among 200,000; HeLa tubulin immunostaining HCS, 24 h; share of cells brighter than vehicle mean+2SD; % tubulin-high responders, % at 10 µM;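 active means plate Z-score above 3 for both tubulin-high and condensed-nucleus cell shares, with cell loss under 80%, at 10 µM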;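 further: anti alpha tubulin signal scored within the nucleus-defined area of each cell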
Autophagy mod: modulators of autophagy; MEF GFP-LC3 puncta imaging; test concentration mostly 10 µM; calls only at 10 µM (by protocol); hit rate 0.98% among 190,000;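 active means percentage of spot-positive cells more than 3 SD above its plate mean, without a fluorescence outlier flag or 80% toxicity; inconclusive means no clear call, values can overlap the other calls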;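 further: spot-positive cell cutoff set from DMSO-treated cells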
Ins promoter up: MIN6 insulin promoter up-regulation. MIN6 insulin promoter-GFP reporter, high-content imaging; hits give high values. z-score at 5 µM. hit rate 0.3% among 190,000;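 active means z-score above 3 at 5 µM with at least 500 cells counted in the well; inconclusive means wells under 500 cells, flagged as cytotoxic or low count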
* hit, by the source's call; i = inactive; u = inconclusive; x = no result given; + = active, no number. This is a sample that favours compounds with a hit; in the whole collection about 1.9% have one here.

SMILES	bCat nuc transl	Tb hexokinase	MT stabilizer	Autophagy mod	Ins promoter up
CCNc1ccc(C(=O)OCC)cc1NC(=O)c1cccc(N(C)C)c1	26	-1	38*	i	-1.8
Cc1cc(C)c2cc3c(N)c(C(=O)Nc4c(C)[nH]c(=O)[nH]c4=O)sc3nc2c1	7	-10	2	+	0.56
CCCc1ccc(-c2cc(C(=O)N/N=C/c3ccc([N+](=O)[O-])o3)c3ccccc3n2)cc1	229*	-17	35*	i	x
CCCCC(=O)Nc1nc(C)c(-c2csc(Nc3cc(OC)ccc3OC)n2)s1	39	-8	52*	i	-2.6
Cc1nc2c3cc(F)ccc3n(Cc3ccccc3F)c2s1	2	0	27*	i	-0.35
NS(=O)(=O)c1cccc(NS(=O)(=O)c2cccc(C(F)(F)F)c2)c1	-2	-6	x	x	-0.07
CC(C)OC(=O)c1cc(C(=O)c2cc(Br)ccc2O)coc1=N	0	-10	3	i	0.24
Cc1cccc(CSc2cccc3cccnc23)c1	x	5	4	+	x
O=C(NCc1ccc2c(c1)OCO2)c1cc([N+](=O)[O-])ccc1N1CCCCC1	107*	-2	16*	i	-0.02
N#Cc1c(NC(=O)c2ccccc2)sc2c1CCCCC2	1	-5	4	i	x
C/C(=N/NC(=O)CNC(=O)c1ccncc1)c1ccco1	-1	-8	x	x	-0.02
Cc1ccc2nc(-c3ccsc3)c(NC3CCCC3)n2c1	-2	-4	3	i	1.2
CCc1ccc([C@@H]2C[C@H]3CN(Cc4ccccc4OC)C(=O)[C@]34CCCN24)cc1	-3	-3	2	i	0.3
CCc1cccc2cc3c(N)c(C(=O)Nc4ccc(S(=O)(=O)N5CCCC5)cc4)sc3nc12	3	-18	4	+	x
COc1cc(/C=N/NC(=S)NCCN2CCOCC2)cc(OC)c1O	1	-46	2	i	-0.14
O=C(Nc1cccnc1)c1ccc(COc2ccccc2Br)o1	x	1	26*	+	-0.57
CC1(C)NC(=O)N(CCOCCOc2ccccc2-c2ccccc2)C1=O	4	-1	2	i	0.23
O=C(NCc1cccs1)C1CC(c2ccc(Cl)c(Cl)c2)=NO1 (configuration not stated)	62*	-2	3	i	0.97
C=C(C)COc1ccc(-c2n[nH]c(C)c2-c2ccc(OC)cc2)c(O)c1	6	4	30*	i	1.2
CCC(C)c1ccc(NC(=O)C2CCCN(c3ncccn3)C2)cc1 (configuration not stated)	2	-5	36*	i	-0.13
Cn1nc(-c2ccc(Cl)cc2)c2cc(C(=O)NCCCN3CCCC3)sc21	x	-6	1	+	-0.32
O=C(c1cc([N+](=O)[O-])ccc1N1CCOCC1)N1CCCCC1	-5	-8	2	i	-0.46
O=C(O)c1cc(-c2ccncc2)nc2ccc(F)cc12	-4	-6	4	i	3*
COc1ccccc1N=C(C)C1=C(O)CC(c2ccccc2)CC1=O (configuration not stated)	52*	-5	7	+	-0.63
C/C(=N\NC(=O)c1cc(C(C)C)[nH]n1)c1ccco1	-2	-3	5	+	1
SMILES	bCat nuc transl	Tb hexokinase	MT stabilizer	Autophagy mod	Ins promoter up
CC1CCN(C(=S)c2ccc(N(C)C)cc2)CC1	-2	-2	2	i	-0.53
CCOC(=O)COc1ccc(C(=O)NC2CCCCC2)cc1	x	2	2	i	4.2*
O=C(Cn1nc(-c2ccccc2)c2ccccc2c1=O)Nc1ccc(F)cc1	2	-12	x	x	-0.2
Cc1cccc(C)c1NC(=O)COC(=O)c1cccnc1	1	6	3	+	0.69
COc1ccc(NC(=O)/C(C#N)=C\C=C\c2ccco2)cc1	9	-17	19*	i	0.1
COCCNC(=O)CN(C)S(=O)(=O)c1ccc(Br)cc1	-3	3	2	i	-0.07
O=C(Nc1ccccc1)Nc1ncc([N+](=O)[O-])s1	0	9	3	+	0.17
O=S(=O)(Cc1ccc(Cl)cc1)c1ccccc1-c1nnc(-c2ccccc2)o1	-3	3	4	i	14*
Cc1nc2c3ccccc3n(Cc3ccccc3F)c2s1	-2	31	3	i	0.06
COc1ccccc1NS(=O)(=O)c1cc([N+](=O)[O-])ccc1N/N=C/c1sc(N2CCOCC2)nc1-c1ccccc1	0	-12	4	+	x
C=CCNC(=O)CC(=O)N/N=C/c1cccc(C)c1	2	-1	3	i	-0.04
COc1cc(/C=C2\SC(=N)N(c3ccc(F)cc3)C2=O)ccc1O	2	-19	10*	i	x
Clc1nc2ccccc2nc1-c1ccccc1	0	-9	x	x	-0.1
N#CCCN(Cc1ccccc1)C(=O)Nc1ccc(F)cc1	1	-8	x	x	-0.01
CCOC(=O)C1(CC/C(C)=N\NC(N)=O)CC(C)(C)OC1=O (configuration not stated)	0	0	2	+	x
COc1ccc(-c2cc(-c3ccccc3)c(C#N)c(S(C)=O)n2)cc1 (configuration not stated)	x	-50	3	+	-3.5
CC(=O)N1c2ccc3ccccc3c2C2C=CCC2C1c1ccc(Br)cc1 (configuration not stated)	3	-16	3	i	0.26
CCC(CC)C(=O)OCC(=O)Nc1ccc(S(=O)(=O)N2CCOCC2)cc1OC	x	-7	3	i	0.29
CCN1/C(=C\c2ccc3cc(C)ccc3[n+]2CC)Sc2cc(C)c(C)cc21	0	4	9	+	u
O=C(O)CCCN1C(=O)NC2NC(=O)NC21 (configuration not stated)	-8	-7	2	+	0.47
CCCc1n[nH]c2c1C(=O)C(C(=O)OC)C(C)(C)C2 (configuration not stated)	0	0	2	i	3.6*
CCCOc1ccc(-c2nn(-c3ccccc3)cc2/C=C2\SC(=S)N(C3CCS(=O)(=O)C3)C2=O)cc1 (configuration not stated)	1	7	3	i	4.8*
Nc1ccc(C(=O)N2CCCC2)cc1	-2	8	3	i	x
COc1ccc2cc(CCN3C(=O)c4ccccc4C3=O)c(=O)[nH]c2c1	4	0	4	i	-0.05
CC(C)n1cc(/C=C2\NC(=O)N(c3cccc(Cl)c3)C2=O)c2ccccc21	x	-17	22*	+	x
